Only some compounds are listed: those with a hit (about 1.9% of all), similar ones and a draw of the others.
CCR6 antagonist – antagonists of human CCR6 receptor. P51684. CHO-K1 CCR6 PathHunter beta-arrestin, luminescence, CCL20-stimulated. inhibition, % at 20 µM. actives 0.49% (n = 340,000). AID 493098;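 active = compounds whose inhibition of the agonist-driven luminescence signal at 20 µM reaches about 50%, limit read from the data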;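 note: cells stimulated with CCL20 at 14 nM final; plate controls were DMSO with CCL20 for no effect and DMSO without agonist for full effect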
Target sequence (P51684 whole entry, looked up): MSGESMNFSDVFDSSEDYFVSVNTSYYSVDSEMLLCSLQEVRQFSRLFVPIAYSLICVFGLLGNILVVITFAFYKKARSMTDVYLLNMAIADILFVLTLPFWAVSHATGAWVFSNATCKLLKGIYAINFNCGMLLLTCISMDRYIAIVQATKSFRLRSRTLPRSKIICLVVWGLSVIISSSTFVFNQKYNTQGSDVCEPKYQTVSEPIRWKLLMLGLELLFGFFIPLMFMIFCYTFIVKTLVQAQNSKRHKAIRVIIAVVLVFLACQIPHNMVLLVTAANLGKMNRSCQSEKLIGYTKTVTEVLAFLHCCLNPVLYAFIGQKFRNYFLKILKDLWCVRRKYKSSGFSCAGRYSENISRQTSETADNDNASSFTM
APJ ag – APJ receptor agonism | AID 2520 | P35414 | actives 0.11% (n = 330,000) | activation, % at 20 µM | CHO-K1 APJ PathHunter beta-arrestin, luminescence; 0% DMSO wells, 100% apelin;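 active = activation more than six SD over the plate average, tested at 20 µM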;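 note: 0% = DMSO alone and 100% = apelin-13 at 10 nM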
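system = engineered CHO-K1 APJ arrestin reporter cells | input = 1000 cells per well | timing = overnight seeding, 90 min compound at 25 °C, 1 h detection | measured by = enzyme-fragment complementation luminescence | read-out = beta-arrestin recruitment to APJ as agonist activity, luminescent signal | control set = negative DMSO alone, positive Apelin-13 at 10 nM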
EBI2 block – EBI2 (human) antagonism; EBI2 beta-arrestin recruitment, luminescence, 7a,25-OHC stimulated; P32249; inhibition, % at 5 µM; actives 0.81% (n = 360,000); AID 651636; in the data active = inhibition above about 38%;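 note: enzyme fragment complementation signal reports receptor beta-arrestin coupling in cells; 0% = agonist plus DMSO wells and 100% = wells without agonist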
TAG inh – reduces triacylglycerol accumulation in H9c2 cells | Nile Red lipid (TAG) fluorescence; cells loaded with 200 µM oleic acid | inhibition, % at 12.5 µM | actives 0.66% (n = 230,000) | AID 651582;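 active = pattern-corrected inhibition of lipid staining of at least 50% with the nuclear-stain viability signal not falling by more than 50%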;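 note: 0% = DMSO wells and 100% = triacsin C control wells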
CXCR6 inh – inhibitors of human CXCR6 receptor. O00574. AID 602244. CHO-K1 PathHunter CXCR6 beta-arrestin, luminescence. actives 0.36% (n = 360,000). inhibition, % at 20 µM; in the data active = inhibition above about 34%, passing the limit was not always enough;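 note: antagonist mode with CXCL16 agonist at 10 nM final; 0% = 10 nM CXCL16 with DMSO and 100% = unstimulated wells without agonist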
APJ antag – APJ receptor antagonism; inhibition, % at 20 µM; CHO-K1 APJ beta-arrestin complementation, luminescence; actives 0.32% (n = 330,000);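 active = inhibition above about 40% at 20 µM, limit read from the data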;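 note: cells challenged with 10 nM apelin-13 agonist together with compound; plate controls were apelin-13 plus DMSO wells for no effect and DMSO wells lacking apelin-13 for full effect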
EBI2 conf – confirmation of human EBI2 receptor antagonists; shares compounds with EBI2 block; EBI2 beta-arrestin luminescence, 7a,25-OHC antagonism; inhibition, % at 5 µM; actives 29% (n = 2,400); AID 651997;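 active = inhibition of at least 50%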
EBI2 ag – counter-screen for EBI2 antagonists: EBI2 agonist activity; 2,400 tested, under 10 active; shares compounds with EBI2 block; activation, % at 5 µM; EBI2-expressing cells, agonist mode, luminescence, 60 min; 0% vehicle, 100% 7α,25-dihydroxycholesterol control; AID 652000;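 active = activation of at least 50%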
bGal counter – inhibits E. coli beta-galactosidase, counter-screen for EBI2 antagonists; shares compounds with EBI2 block; actives 1% (n = 2,400); inhibition, % at 5 µM; purified beta-galactosidase, luminescent Galacton Star, 15 min;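 active = replicate-average signal at least 3 plate SD below neutral wells, shown as high inhibition, flagging enzyme-inhibiting false positives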;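 note: 0% = DMSO wells with enzyme and 100% = wells lacking enzyme; higher means stronger loss of beta-gal luminescence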
* hit, by the source's call; · = no result given.

SMILES	CCR6 antagonist	APJ ag	EBI2 block	TAG inh	CXCR6 inh	APJ antag	EBI2 conf	EBI2 ag	bGal counter
O=C(c1cc2cc(Cl)ccc2[nH]1)N1CCC2(CC1)OCCO2	10	5	88*	·	-7	6	66*	2	-1
COC(=O)C1=C(c2ccc(OCc3ccccc3)cc2)C[C@@H]2CC[C@H]1N2C(=O)NCc1cccc(OC)c1	16	-2	57*	-20	15	-8	54*	-1	6
O=c1[nH]c(=S)n(-c2ccccc2)c(O)c1/C=N/N1CCOCC1	7	-5	-4	·	4	-8	·	·	·
CC(C)CCNC(=O)c1c(N)n(Cc2ccc3c(c2)OCO3)c2nc3ccccc3nc12	-30	-4	48*	·	1	2	23	0	-9
c1cc2c(cc1N1CCCCC1)C1CC2CCN1 (configuration not stated)	4	·	-2	-3	7	·	·	·	·
CCCNC(=O)c1c(N)n(Cc2ccc3c(c2)OCO3)c2nc3ccccc3nc12	-12	-2	45*	·	-1	20	36	0	2
CN(C)P(=O)(N(C)C)N1CC1	3	·	-7	-8	4	·	·	·	·
CCCCCC1(C(C)C)C(=O)NC(=S)NC1=O	9	·	3	1	12	·	·	·	·
NC(=O)c1cn(C2OC(CO)C(O)C2O)c2ncnc(N)c12 (configuration not stated)	15	-1	1	48	8	-50	·	·	·
CCOC(=O)C1(c2ccccc2)CCN(CCC(=O)Nc2cccc(Br)c2)CC1	14	-2	59*	0	-7	10	27	0	1
O=[N+]([O-])[N-][n+]1cnn(Cc2ccc(Cl)cc2)c1	-1	-1	-6	-3	6	-25	·	·	·
CCOC(=O)C1(c2ccccc2)CCN(CCC(=O)Nc2ccc(OC)cc2)CC1	·	·	52*	-5	-1	·	41	4	4

High-throughput results (PubChem BioAssay)
